Compound activity: PubChem, Broad Institute
Most compounds without a hit are left out; they make up all but 1.3% or so of the library.
AF4-AF9 inh: blocks AF4 peptide binding to human AF9 | P42568 | AlphaScreen, biotin-AF4 peptide binding to FLAG-AF9 | inhibition, % at 10 µM | hit rate 0.47% among 350,000 | AID 651704;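 active means every replicate reaching a set inhibition limit, whatever the replicate mean, cut at about 25% in these data; inconclusive means mean inhibition reaches that limit but some replicates miss it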;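 further: 0% = plate neutral control median and 100% = total signal loss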
RAD54 branch: RAD54 (human) branch migration inhibition; inhibition, % at 10.4 µM; hit rate 0.14% among 360,000; RAD54 Holliday junction branch migration, FAM/BHQ fluorescence;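 active means mean normalized replicate activity at least 40 and at least half of replicates scoring 40 or more; inconclusive means only one of the two criteria met; inactive means mean below 40 and under half of replicates reaching 40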;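 further: 0% = median of neutral control wells and 100% = median of positive control wells; inhibitors cause a drop in the FAM fluorescence signal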
INS-1E GSIS act: GLuc luminescence reporter in INS-1E cells, primary screen for activators of glucose-dependent secretion of insulin; INS-1E GLuc reporter insulin secretion, 2-3 h; activation, % at 16.6 µM; hit rate 0.61% among 370,000;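 active means lowest replicate activation of at least 40%, so every replicate reaches that level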;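 further: 0% = median of neutral control wells and 100% = median of IBMX positive control wells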
RAD52 inh: blocks human RAD52 DNA annealing. recombinant RAD52 DNA annealing, FRET fluorescence. inhibition, % at 18.7 µM. hit rate 0.46% among 360,000. AID 651710;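 active means every replicate showing at least 50% inhibition; inconclusive means mean inhibition at least 50% but not in every replicate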
Target sequence (P43351 whole entry, looked up): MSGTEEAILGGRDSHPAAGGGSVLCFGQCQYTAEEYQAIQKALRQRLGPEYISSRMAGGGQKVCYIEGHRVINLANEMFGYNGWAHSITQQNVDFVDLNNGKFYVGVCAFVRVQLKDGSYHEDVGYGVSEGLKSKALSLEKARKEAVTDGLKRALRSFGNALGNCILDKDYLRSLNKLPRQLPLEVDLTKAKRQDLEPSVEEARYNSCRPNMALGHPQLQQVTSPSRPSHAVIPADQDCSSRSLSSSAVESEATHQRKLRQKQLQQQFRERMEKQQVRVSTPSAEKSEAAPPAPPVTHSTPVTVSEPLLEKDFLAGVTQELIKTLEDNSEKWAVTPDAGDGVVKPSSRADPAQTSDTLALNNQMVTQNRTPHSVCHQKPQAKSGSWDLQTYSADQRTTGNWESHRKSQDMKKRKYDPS
S100A4 MyoIIA: inhibitors of human S100A4 binding to myosin IIA peptide; P26447; S100A4/TAMRA-MyoIIA peptide fluorescence polarization; inhibition, % at 10.7 µM; hit rate 0.14% among 360,000; AID 652163;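 active means mean inhibition of at least 70% across replicates, with every replicate also reaching that level; inconclusive means mean inhibition reaches 70% but some replicates fall short; inactive means mean inhibition below 70%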
Target sequence (P26447 whole entry, looked up): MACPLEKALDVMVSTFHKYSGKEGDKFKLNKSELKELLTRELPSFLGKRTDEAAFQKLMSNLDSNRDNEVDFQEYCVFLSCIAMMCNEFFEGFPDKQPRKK
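Test system – S100A4 monomer (human) · Compound – single-point compound testing · Schedule – 5 min incubation before reading · Probe or stimulus – TAMRA-labelled myosin IIA heavy-chain peptide probe, 5 nM · Benchmarks – neutral control DMSO, positive control TFP · Medium – Calcium-containing HEPES buffer, pH 7.2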
An asterisk follows results filed as active; i = inactive; ? = inconclusive; . = no result given; ! = a repeat was not active.

SMILES	AF4-AF9 inh	RAD54 branch	INS-1E GSIS act	RAD52 inh	S100A4 MyoIIA
CCCCCCCCN1C(=O)[C@@H](CC(=O)N2CCCC2)C[C@@]2(C(=O)OC)C1=C[C@H](C1CCCC1)O[C@@H]2C	3	.	112*	-20	4
O=C(C[C@H]1CC[C@H](NC(=O)CCN2CCCCC2)[C@@H](CO)O1)Nc1nccs1	-8	7	3	6	-1
C[C@@H]1CN([C@H](C)CO)C(=O)c2cc(C#CCc3ccccc3)cnc2O[C@H]1CN(C)C(=O)C1CCC1	-2	-4	54*	11	-13
O=S(=O)(c1ccccc1)N1CCCCN2[C@H](CO)[C@H](c3ccc(-c4ccccc4F)cc3)[C@H]2C1	1	5	-19	52*	6
C[C@H]1CCCCO[C@H](CN(C)C(=O)Nc2cccc3ccccc23)[C@@H](C)CN([C@@H](C)CO)C(=O)c2cc(NC(=O)Nc3ccc4c(c3)OCO4)ccc2O1	1	3	14	1	-24
Cc1cc2nc(-c3ccc(Cl)cc3)c(Cc3ccsc3)n2c(C)c1Br	-1	.	100*	-14	-8
C#CCOCCOCCOCCNc1nc(N2CCN(C(=O)[C@H](CCCCN)n3cc([C@@H](N)C(C)CC)nn3)CC2)nc(N2CCN(C(=O)[C@H](Cc3cc4ccccc4[nH]3)n3cc([C@@H](N)CC(C)C)nn3)CC2)n1 (some centres undefined)	.	60*	.	.	.
C[C@@H]1CN([C@@H](C)CO)S(=O)(=O)c2ccc(-c3ccc(C(=O)N(C)C)cc3)cc2O[C@H]1CN(C)C(=O)C1CCCCC1	9	-1	-23	-2	4
CC(C)c1cn(CC[C@H]2CC[C@H](NC(=O)C3CCCC3)[C@H](CO)O2)nn1	-1	-7	10	-12	-2
CC(C)NC(=O)N(C)C[C@H]1OCCCC[C@H](C)Oc2ccc(NS(=O)(=O)c3ccc(F)cc3)cc2C(=O)N([C@@H](C)CO)C[C@H]1C	-3	3	5	9	10
CC(C)Sc1nc(SCC(=O)O)c2c3c(sc2n1)COC(C)(C)C3	-9	10	55*	-14	-3
C=CC#CC[N+]1(CC#Cc2ccccc2)CCOCC1	97*	.	41	74*	4
O=C(C1CCC1)N1CC2(C1)[C@H](c1ccccc1)[C@@H](CO)N2C(=O)c1ccccn1	0	.	20	0	4
C=CC(=O)Nc1cccc(N(C)c2ccnc(Nc3ccc(N4CCN(C)CC4)cc3)n2)c1	.	82*	.	.	.
COc1cccc(-c2cnc3c(NC=O)cc(-c4ccc(N5CCN(C)CC5)cc4)cn23)c1	35*	7	9	11	-3
O=C(Cc1ccccc1)N1CC2(C1)[C@@H](c1ccccc1)[C@@H](CO)N2C(=O)c1cccnc1	.	.	-4	9	-5
C[C@@H]1CN([C@H](C)CO)C(=O)c2cc(C3=CCCC3)cnc2O[C@H]1CN(C)C(=O)c1ccc2c(c1)OCO2	-1	4	-7	-10	-5
CN1c2ccc(C3=CCCCC3)cc2[C@@H]2[C@@H](CCN2C(=O)C2CC2)[C@H]1CO	18	.	-10	9	118*
c1ccc(CN2CCC(N3CCC(N4CCCCCC4)CC3)CC2)cc1	.	-3	-7	12	1
N/C(=N\OC(=O)COc1ccc(Cl)cc1)c1cccnc1	-3	0	-7	4	5
Cc1c(NC(=S)N/C(=N/S(=O)(=O)c2ccccc2)c2ccccc2)c(=O)n(-c2ccccc2)n1C	-2	-24	44*	-8	0
CNc1nc(-c2ccccc2)[n+](-c2ccc(C)cc2)s1	.	.	176*	.	.
CCC(=O)N1C[C@H](C)[C@@H](OC)CN(C)C(=O)c2cc(NC(=O)c3cc(C)on3)ccc2OC[C@H]1C	.	.	17	.	.
COc1cc2c(cc1OC)C(Nc1ccccc1)=NC(C)(C)C2	-5	2	57*	-4	-3
Cn1c(SCC(=O)N2CCCC2=O)nc2ccccc2c1=O	0	-7	.	-8	4
SMILES	AF4-AF9 inh	RAD54 branch	INS-1E GSIS act	RAD52 inh	S100A4 MyoIIA
O=C(NN(Cc1ccccc1)Cc1ccccc1)c1ccccc1	-7	-1	49*	-11	6
N#Cc1cccc(-c2ccc(C3[C@@H]4CN(C(=O)Nc5ccc(C(F)(F)F)cc5)C[C@H]3N4)cc2)c1 (some centres undefined)	.	.	-7	.	.
C[C@@H]1CN([C@@H](C)CO)C(=O)CCCn2nncc2CO[C@H]1CN(C)Cc1ccccc1	0	-5	41*!	-12	-8
CCOC(=O)c1cnc(SCC(=O)OCC(=O)NC2CCS(=O)(=O)C2)nc1N (centres undefined)	-21	.	42*	7	1
C[C@H](NC(=O)C[C@H]1C[C@H]2c3cc(NC(=O)CN(C)C)ccc3O[C@H]2[C@@H](CO)O1)c1ccccc1	0	5	-5	1	22
CC(C)C#Cc1ccc([C@H]2[C@@H](CO)N(C(=O)c3cccc(F)c3)[C@H]2C#N)cc1	-2	-14	-14	15	109*
O=C(N[C@@H]1CC[C@H](CCNC(=O)C2CCCCC2)O[C@H]1CO)c1ccccn1	10	-2	9	9	26
CCOC(=O)c1[nH]c2ccc(OC)cc2c1NC(=O)c1ccc2c(c1)OCO2	.	1	.	.	.
Cc1ccc(/C=N/n2c(-c3cccnc3)n[nH]c2=S)s1	.	.	40*	.	.
C#CCOCCOCCOCCNc1nc(N2CCN(C(=O)[C@H](CCCCN)n3cc([C@@H](N)[C@H](C)CC)nn3)CC2)nc(N2CCN(C(=O)[C@H](CCC(=O)O)n3cc([C@@H](N)CCCCN)nn3)CC2)n1	34*	-12	6	45	3
COc1cc(C2CC(=O)Oc3c(C(CCN4CCN(c5ccccc5)CC4)c4ccc(N(C)C)cc4)c(OC)cc(OC)c32)cc(OC)c1OC (centres undefined)	16	3	-10	-5	5
Nn1cnc2c(c1=O)C1(CCCCC1)Cc1ccccc1-2	.	.	2	.	.
Cc1cccc(C=NNc2cc(C)c3cccc(C)c3n2)n1	25*	.	-8	-38	3
N#Cc1cccnc1Nc1cccc(Cl)c1	-1	-6	59*	-19	5
N#CCc1nn(-c2ccc(Cl)cc2)c(N)c1C#N	.	-11	-3	.	.
CCC(=O)Nc1ccc2c(c1)C(=O)N(C)C[C@H](OC)[C@@H](C)CN(C(=O)CN(C)C)[C@H](C)CO2	.	.	12	.	.
CC(C)NC(=O)N(C)C[C@@H]1Oc2ncc(C#CCC3CCCC3)cc2C(=O)N([C@H](C)CO)C[C@@H]1C	-8	10	-14	8	3
C[C@@H]1CN([C@@H](C)CO)C(=O)Cc2cc(NC(=O)C3CCCCC3)ccc2O[C@@H]1CN(C)S(=O)(=O)c1cccs1	0	0	-15	3	-13
CCS(=O)(=O)c1nc(S(=O)(=O)c2ccc(C)cc2)c(N2CCCC2)s1	0	-3	6	-3	3
Cc1noc(C)c1S(=O)(=O)N(C)C[C@@H]1Oc2ccc(NC(=O)C3CC3)cc2CC(=O)N([C@@H](C)CO)C[C@H]1C	-1	3	-8	13	142*
COc1ccccc1-c1cn(CC[C@H]2CC[C@H](NS(=O)(=O)c3ccccc3C)[C@H](CO)O2)nn1	-5	-5	-5	0	17
C=CCSc1nc(=O)n2ccccc2n1	-4	-9	17	-6	-2
C[C@H]1CCCCO[C@H](CN(C)Cc2ccc3c(c2)OCO3)[C@@H](C)CN([C@@H](C)CO)C(=O)c2cc(NC(=O)Nc3ccc4c(c3)OCO4)ccc2O1	29*	5	-36	41	-4
